The subject of experiment [1] is Rhizoctonia solani. Nature of the experiment: Fungicidal activity against Rhizoctonia solani assessed as induction of electrolyte leakage from hyphae at 50 ug/mL by cell membrane permeability assay. It counts as functional, organism-based.
Experiment [2] relates to Rhizoctonia solani. The experiment is described as follows: Fungicidal activity against Rhizoctonia solani assessed as mycelia rough surface and formed irregular ramification or abnormal configuration at 50 ug/mL by scanning electron micrography. In kind it is functional, organism-based. The method in brief: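 Hyphal tips (5 mm) cut from margins of R. solani colonies grown 3 days on PDA containing 0 or 50 μg mL-1 compound; glutaraldehyde (4%, 4 C) and osmium tetroxide fixation, graded acetone dehydration, critical-point drying, gold coating; imaged by SEM at 18-20 kV accelerating voltage.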

Experiment [3] concerns Rhizoctonia solani. The experiment is described as follows: Fungicidal activity against Rhizoctonia solani assessed as prevention in cotton at 140 g/ha by field efficacy trail. In kind it is functional.
The test system of the next experiment is Phyllosticta. Nature of the experiment: Fungicidal activity against Phyllospicpa physaleos Sacc., by mycelium growth rate test. It counts as functional, organism-based.
The subject of experiment [4] is Rhizoctonia solani. Nature of the experiment: Fungicidal activity against Rhizoctonia solani assessed as reduction in mycelia growth at 50 ug/mL. In kind it is functional, organism-based.
Experiment [5] deals with Rhizoctonia solani. The experiment is described as follows: Fungicidal activity against Rhizoctonia solani assessed as inhibition of intact mycelia respiration at 100 ug/mL by […]. It counts as functional. In outline: (§1)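 Intact R. solani mycelia from 5-day PD shake culture (25 C, 150 rpm), washed, resuspended at 50 mg fresh weight mL-1 in 0.1 M phosphate buffer pH 7.2 with 2% glucose; treated with 10 or 100 μg mL-1; O2 uptake by oxygraph at 25 C before and after addition; inhibition = (R0-R1)/R0 × 100; n = 3.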

Experiment [6] deals with Rhizoctonia solani. Nature of the experiment: Fungicidal activity against Rhizoctonia solani by mycelium growth rate test. It counts as functional, organism-based.
Experiment [7] has as its system Rhizoctonia solani. The experiment is described as follows: Fungicidal activity against Rhizoctonia solani assessed as inhibition of intact mycelia respiration at 10 ug/mL by […]. It counts as functional. In outline:
as §1

The subject of experiment [8] is Rhizoctonia solani. The experiment is described as follows: Fungicidal activity against Rhizoctonia solani assessed as disorganized organelles and decreased in the hyphae cytoplasm at 50 ug/mL by Transmission electron micrography. In kind it is functional, organism-based. In outline:
(§2)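 R. solani grown 3 days on PDA with 0 or 50 μg mL-1 test compound; 5 mm hyphal tips from colony margin fixed in 4% glutaraldehyde at 4 C, then 1% osmium tetroxide, acetone-dehydrated, Epon-embedded; thin sections double-stained with uranyl acetate and lead citrate, examined by TEM versus untreated control.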

The subject of another experiment is Botrytis cinerea. Nature of the experiment: Fungicidal activity against Botryotinia fuckeliana by mycelium growth rate test. It counts as functional, organism-based.
Experiment [9] deals with Rhizoctonia solani. The experiment is described as follows: Fungicidal activity against Rhizoctonia solani assessed as thicker hyphae and abnormally thickened walls of the septa at 50 ug/mL by Transmission electron micrography. In kind it is functional, organism-based. The method in brief: as §2
Experiment [10] relates to Alternaria kikuchiana. The experiment is described as follows: Fungicidal activity against Alternaria kikuchiana by mycelium growth rate test. In kind it is functional, organism-based.
The subject of experiment [11] is Rhizoctonia solani. Nature of the experiment: Fungicidal activity against Rhizoctonia solani assessed as disappearance of septal pore caps at 50 ug/mL by Transmission electron micrography. It counts as functional, organism-based. The method in brief: as §2
In the next experiment the test system is Fulvia fulva. Nature of the experiment: Fungicidal activity against Passalora fulva Cooke Ciferri assessed as inhibition rate. It counts as functional.
In a further experiment the test system is Verticillium dahliae. Nature of the experiment: Fungicidal activity against Verticillium dahliae assessed as inhibition rate. In kind it is functional.
Experiment [12] concerns Alternaria kikuchiana. The experiment is described as follows: Fungicidal activity against Alternaria kikuchiana Tanaka assessed as inhibition rate. It counts as functional.
In experiment [13] the test system is Rhizoctonia solani. The experiment is described as follows: Fungicidal activity against Rhizoctonia solani assessed as inhibition rate. In kind it is functional.
In experiment [14] the test system is Colletotrichum orbiculare. Nature of the experiment: Fungicidal activity against Colletotrichum orbiculare assessed as inhibition rate. It counts as functional.
For a further experiment, the system named is Sclerotinia sclerotiorum. The experiment is described as follows: Fungicidal activity against Sclerotinia sclerotiorum assessed as inhibition rate. In kind it is functional.

Values after ≈ are worked out from the molar mass of the structure shown. Active and inactive are the calls of the source. The rule behind the calls is not given here.

Turning to `CC(C)(C)C(=O)C(Oc1ccc(Cl)cc1)n1cncn1` (stereo unspecified), the result in the experiment on Rhizoctonia solani [1] was inactive.
For `CCCO/N=C1\CCCCCCCCCCC(=O)NCCC1`, the inhibition entry in the experiment on Rhizoctonia solani [2], in the experiment on Rhizoctonia solani [4] and with Rhizoctonia solani [8] was “Active” throughout. Moreover, the Activity with Rhizoctonia solani [3] was determined as 64%. For the same compound, the concentration for a half-maximal effect (EC50) in the experiment with Phyllosticta turned out to be 1.9 µg/mL (≈ 6.12 µM); in the experiment with Rhizoctonia solani [6], 4.6 µg/mL (≈ 14.8 µM); with Botrytis cinerea, 8.6 µg/mL (≈ 27.7 µM); in the experiment with Alternaria kikuchiana [10], 1.2 µg/mL (≈ 3.86 µM). For the same compound, in the experiment on Rhizoctonia solani [5], the inhibition at 100 µg/mL was found to be 12.1%. Further, the inhibition at 10 µg/mL with Rhizoctonia solani [7] is 3.39%. Also, in the experiment with Rhizoctonia solani [9], the result was Active.
Consider `CO/C=C(/C(=O)OC)c1ccccc1Oc1cc(Oc2ccccc2C#N)ncn1` [AZOXYSTROBIN], for which, in the experiment on Rhizoctonia solani [7], the inhibition at 10 µg/mL stood at 84.9%.
As for `F[B-](F)(F)F.O=C1CCCCCCCCCCC[NH2+]CCO1`, the inhibition entry with Rhizoctonia solani [2], in the experiment on Rhizoctonia solani [4] and in the experiment on Rhizoctonia solani [8] was “Active” each time. For the same compound, the result with Rhizoctonia solani [11] and with Rhizoctonia solani [9] was Active. The “inhibition (INH)” value in the experiment on Fulvia fulva is recorded as 89.3%; with Verticillium dahliae it was 86.9%; in the experiment with Alternaria kikuchiana [12] it was 85.7%; in the experiment on Rhizoctonia solani [13] it was 96%; in experiment [14] it was 73.2%; in the experiment with Sclerotinia sclerotiorum, 85.7%. Besides, in the experiment on Rhizoctonia solani [5], the inhibition at 100 µg/mL was determined as 3%. Moreover, the inhibition at 10 µg/mL with Rhizoctonia solani [7] is 1.67%.

By inhibition is commonly meant the relative decrease from the control value, in per cent. A word on the EC50: it is the concentration that produces a half-maximal response.
